{"source": "paper PMC6500982", "about": "(Cancer Science, 2019)", "key": {"[1]": {"test_system": "relapsed/refractory B‐cell NHL and CLL", "test": "Efficacy", "assay_type": "in vivo, human", "details": "for Partial response (VGPR or PR): includes lymphocytosis assessed as modified PR", "summary_of_the_method": "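Open-label, multicenter, non-randomised study in Japanese adults (≥20 y) with relapsed/refractory B-cell NHL (DLBCL, MCL, FL, MZL, WM/LPL) or CLL/SLL. Oral test compound was given at 160, 320 or 480 mg QD, or 300 mg BID, until progression, unacceptable AEs or consent withdrawal. Best response was graded per International Workshop Criteria for NHL, WM and CLL. ORR was CR plus PR, including PR with residual lymphocytosis, with Clopper–Pearson 95% CIs. Analysis included all patients receiving ≥1 dose.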"}, "[2]": {"biological_target": "Bruton's tyrosine kinase (BTK) (Homo sapiens, UniProt Q06187)", "sequence (Q06187 whole entry)": "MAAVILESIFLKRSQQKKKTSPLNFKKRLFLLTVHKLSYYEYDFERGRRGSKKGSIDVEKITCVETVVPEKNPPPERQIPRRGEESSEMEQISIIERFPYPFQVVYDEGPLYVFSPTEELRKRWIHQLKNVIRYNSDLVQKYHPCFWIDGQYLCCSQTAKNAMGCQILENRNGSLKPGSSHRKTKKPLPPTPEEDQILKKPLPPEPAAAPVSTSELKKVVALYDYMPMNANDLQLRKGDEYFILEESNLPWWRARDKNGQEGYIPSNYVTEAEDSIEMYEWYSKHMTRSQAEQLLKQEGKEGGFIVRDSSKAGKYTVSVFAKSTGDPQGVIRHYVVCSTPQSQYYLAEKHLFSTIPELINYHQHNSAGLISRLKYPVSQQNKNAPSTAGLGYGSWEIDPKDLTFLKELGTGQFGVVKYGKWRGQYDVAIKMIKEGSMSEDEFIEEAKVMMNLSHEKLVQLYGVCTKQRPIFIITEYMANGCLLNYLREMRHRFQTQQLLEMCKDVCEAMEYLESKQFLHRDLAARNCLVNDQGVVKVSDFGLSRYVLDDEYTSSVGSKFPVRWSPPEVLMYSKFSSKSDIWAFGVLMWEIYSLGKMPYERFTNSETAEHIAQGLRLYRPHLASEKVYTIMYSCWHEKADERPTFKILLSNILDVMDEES", "assay_type": "in vivo", "summary_of_the_method": "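PBMCs isolated from blood drawn pre-dose and 2 hours post-dose on Cycle 1 Day 1 were analysed by western blot with anti-pBTK, anti-BTK and anti-β-actin antibodies. pBTK band intensity was quantified by imaging analyzer, normalised to β-actin, and expressed relative to the pre-dose Day 1 level (set as 100%).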"}, "[3]": {"test_system": "ABC‐DLBCL cell line, TMD8", "details": "cited from earlier work"}, "[4]": {"test_system": "TMD8 transplanted mouse tumor model", "details": "cited from earlier work"}, "[5]": {"details": "DLBCL, 3 patients who received 300 mg BID"}}, "note": "Entries after “also recorded” stand apart in the source; their conditions may differ."}
{"compound": "CC#CC(=O)N1CC[C@@H](n2c(=O)n(-c3ccc(Oc4ccccc4)cc3)c3c(N)ncnc32)C1", "note": "[tirabrutinib]", "values": [{"measurement": "Complete response (CR, CRu, CRi)", "setting": "[1]; 160 mg QD N = 3", "value": "1 (33.3) n (%)"}, {"measurement": "Overall response (CR, CRu, CRi, VGPR or PR)", "setting": "[1]; 160 mg QD N = 3", "value": "3 (100.0) n (%)"}, {"measurement": "Partial response (VGPR or PR)", "setting": "[1]; 160 mg QD N = 3", "value": "2 (66.7) n (%)"}, {"measurement": "Complete response (CR, CRu, CRi)", "setting": "[1]; 300 mg BID N = 7", "value": "3 (42.9) n (%)"}, {"measurement": "Overall response (CR, CRu, CRi, VGPR or PR)", "setting": "[1]; 300 mg BID N = 7", "value": "4 (57.1) n (%)"}, {"measurement": "Partial response (VGPR or PR)", "setting": "[1]; 300 mg BID N = 7", "value": "1 (14.3) n (%)"}, {"measurement": "Complete response (CR, CRu, CRi)", "setting": "[1]; 320 mg QD N = 3", "value": "2 (66.7) n (%)"}, {"measurement": "Overall response (CR, CRu, CRi, VGPR or PR)", "setting": "[1]; 320 mg QD N = 3", "value": "3 (100.0) n (%)"}, {"measurement": "Partial response (VGPR or PR)", "setting": "[1]; 320 mg QD N = 3", "value": "1 (33.3) n (%)"}, {"measurement": "Complete response (CR, CRu, CRi)", "setting": "[1]; 480 mg QD N = 4", "value": "0 (.0) n (%)"}, {"measurement": "Overall response (CR, CRu, CRi, VGPR or PR)", "setting": "[1]; 480 mg QD N = 4", "value": "3 (75.0) n (%)"}, {"measurement": "Partial response (VGPR or PR)", "setting": "[1]; 480 mg QD N = 4", "value": "3 (75.0) n (%)"}, {"measurement": "Median progression‐free survival", "setting": "[1]; Cohort 3 (480 mg QD)", "value": 109, "unit": "days"}, {"measurement": "Median progression‐free survival", "setting": "[1]; Cohorts 1, 2 and 4", "value": "not estimable"}, {"measurement": "Number of CR", "setting": "[1]; DLBCL (5 patients)", "value": 2}, {"measurement": "Best overall response CR, number of patients", "setting": "[1]; [5]", "value": 2, "unit": "patients"}, {"measurement": "Best overall response stable disease, number of patients", "setting": "[1]; [5]", "value": 1, "unit": "patient"}, {"measurement": "Number of CR", "setting": "[1]; FL (5 patients)", "value": 1}, {"measurement": "Number of CR", "setting": "[1]; MCL (4 patients)", "value": 3}, {"measurement": "Complete response (CR, CRu, CRi)", "setting": "[1]; Total N = 17", "value": "6 (35.3) n (%)"}, {"measurement": "Overall response (CR, CRu, CRi, VGPR or PR)", "setting": "[1]; Total N = 17", "value": "13 (76.5) n (%)"}, {"measurement": "Partial response (VGPR or PR)", "setting": "[1]; Total N = 17", "value": "7 (41.2) n (%)"}, {"measurement": "Overall response rate (≥PR)", "setting": "[1]; all patients (13/17)", "value": 76.5, "unit": "%"}, {"measurement": "Patients with early response within 1 month after beginning of treatment", "setting": "[1]; of 13 patients who achieved PR or more", "value": 8, "unit": "patients"}, {"measurement": "Expression level of pBTK in PBMC", "setting": "[2]; 11 patients with confirmed basal pBTK expression, doses ≥160 mg QD", "value": "suppressed the expression level of pBTK in all 11 patients; also recorded: fully suppressed"}, {"measurement": "pBTK suppression", "setting": "[2]; patients other than the CLL patient, 2 hours post–dose on Day 1 of Cycle 1", "value": "Complete suppression"}, {"measurement": "Cytostatic properties in vitro", "setting": "[3]", "value": "cytostatic properties"}, {"measurement": "Cytostatic properties in vivo", "setting": "[4]", "value": "cytostatic properties"}]}
